Experimental findings from the RNAGym collection of RNA variant scans (doi:10.1126/science.aae0568) are described below.

The labels stand for the following.
B1: tRNA (parent)
chain: GUUCCGUUGGCGUAAUGGUAACGCGUCUCCCUCCUAAGGAGAAGACUGCGGGUUCGAGUCCCGUACGGAACG

Variants at the floor of the assay were thinned out.

In the series the parent is B1. Description: yeast fitness relative to wild type (ratio to wild type); higher = fitter; tRNA-Arg(CCU), competitive growth, 37 C, YPD. The method in brief: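 Gene amplicons from the start population and from each of six end populations were read by 100-nucleotide paired-end sequencing. Those end populations came from pooled Saccharomyces cerevisiae strains carrying tRNA-Arg(CCU) gene variants at the native locus, competed in YPD at 37°C for 24 hours. Fitness relative to wild type was worked out from changes in genotype frequencies. Genotypes needed ≥ 100 starting reads, and estimates < 0.5 were set to 0.5.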
GUUCCGUUGGCGUAAUGGUAACGCGUCUCCCUUCUAAGGAGAAGACUACGGGUUCGAGUCCCGUACGGCACG [C33U G48A A69C]: the yeast fitness was 0.705.
In the case of GUUCCGUUGGAGUAAUGGUAACGCGUCUCCCUCCUAAGGAGAAGACUGCGGGUUCGGGUCCCGUACGGAACG [C11A A57G], the yeast fitness is 0.655.
On to GUUCUGUUGGCGUAAUGGUAACGCGUCUCCCUCCUAAGGACAAGACUGCGGGUUCGAGUCCCGUACGGAACG [C5U G41C], for which the yeast fitness was determined as 0.91.
As to GUUCAGUUGGCGUAAUGGUAACGCGUCUGCCUCCUAAGGAGAGGACUGCGGGUUCGAGUCCCGUACGGAACG [C5A C29G A43G], the yeast fitness was ≤ 0.5.
On to GUUCCGAUGGCGUAAUGGUAACGCGUCUCCCGGCUAAGGAGAAGACUGCGGGUUCGAGUCCCGUACGGAUCG [U7A U32G C33G A70U], for which the yeast fitness was ≤ 0.5.
Then GUUCUGUUGGCGUAAUGGUACCGCGUCUCCCUCCUAAGGAGACGACUGCGGGUUCGAGUCCCGUACGGAACG [C5U A21C A43C], with ≤ 0.5; and GUUCCGUUGGCGUAAUGGUAAAGUGUCUCCCUCCUAAGGAGAAGACUGCGGGUUCGACUCCGGUACGGAACG [C22A C24U G58C C62G], with ≤ 0.5.
On to GUUCCGCUGGCGUAAUGGUAACGCGUCUCCGUCCUAAGGAGAAGUCUGCGGGUUCGAGUCCCGUACGGAACG [U7C C31G A45U], for which the yeast fitness is ≤ 0.5.
Then GUUCCGUUGGCGUAAUGGUACCGCGUCCCCCUCCUAAGGAGAAGACUGCGGGUUCGAGUCCCGUACGGAACG [A21C U28C], with 0.852; and GUUCCGUAGGCGUAAUGGUAACGCGUCACCGUCCUAAGGAGAAAACUGCGCGUUCGAGUCCCGUGCGGAACG [U8A U28A C31G G44A G51C A65G], with ≤ 0.5.
For the variant GUCCCGUUGGCGUAAUGAUAACGCGUCUCCCUCCUAAGGAGAAGACUGCGGGAGCGAGUCCCGUACUGAACG [U3C G18A U53A U54G G67U], the yeast fitness is ≤ 0.5.
Consider GUUCCGUUAGCGUAAUGGUAACACCUCCCCCUCCUAAGGAGAAGACUGCGGGUUCGUGUCCCGUACGGAUCG [G9A G23A G25C U28C A57U A70U], for which the yeast fitness was ≤ 0.5.
On to GUUCGGUUGGCGUAAUGGUAACGCGUCUCCCUCCUAAGGAGAAGACUGCGGGUUCGCGUCCCGUACGGAACG [C5G A57C], for which the yeast fitness was 0.716.
Then GUUCCGUUGGCGUAAUGGUAACGCGUCUCCCUUCUAAGCAGAAGACUGCGGGUUCGAGCCAUGUACGGAACG [C33U G39C U59C C61A C62U], with ≤ 0.5; and GUUCCGUUGGCGUAAUGGUAAGGCGUCUCCUUCCUAAGGAGAAGACUGCGGGAUCGAGUCCCGUACGGAACG [C22G C31U U53A], with ≤ 0.5.
Then GUUCCGUUGGCGUAAUGGUAACGCAUCUCACUCAUAAGGAGAAGACUGAGGGUUCGAGUCCGGUAUGGAGCG [G25A C30A C34A C49A C62G C66U A70G], with 0.712; and GUUCCGUUGGCGUAAUGGUAACGCGUCCCCCUCCUAAGGAGAAGUCUGCGGGUUAGAGUCCCGUAAGGAACG [U28C A45U C55A C66A], with ≤ 0.5; and GUUCCGUUGGCGUAAUGGUAACGCGUCUCUCUCCUAACGAGAAGACUGCGGGUUCGAGACCCGUACGGAACG [C30U G38C U59A], with ≤ 0.5.
Then GUUCCGUUGGCGUAAUGGUAACGCGCCUCCCUCCUAAGGAGAAGAAGGCAGGUUCGAGUCCCGUACGGAACG [U26C C46A U47G G50A], with 0.541; and GAUCCGUAGGCAUAAUGGUAACGCGUCUCUCUCCUAAGGAGAAGACUGCGGGUUCGAGUCCCGUACGGAACG [U2A U8A G12A C30U], with ≤ 0.5.
As to GUUCUGUUGGCGUAAUGGUAUCGCGUCUCCCGCCUAAGGAGAAGACUGCGGGUUCGAGUCCCGUACGGAACG [C5U A21U U32G], the yeast fitness was ≤ 0.5.
Take GUUCCGUUGGCGUAAUGGUAACGCGUCUCCCUCCUAAGGAGACGACUGCGGGUUCGAGUCCCGCACGGACCG [A43C U64C A70C]: the yeast fitness came out at 0.989.
GUUCCCUUGGAGUAAUGGUAAUGCGUCUCCCUCCUAAGGAGAAGACUGCGGGUUCGAGUCCCGUACGGAACG [G6C C11A C22U]: the yeast fitness came to 0.573.
With GUUCUGUUGGCGUAAUGGUAAGGCGUCUACCUCCUAAGGAGAAGACUGCGGGUUCGAGUCCCGUACGGAACG [C5U C22G C29A], the yeast fitness was 0.585.
Turning to GUUCCGUUGGCGUAAUGGUAACGCGUCUCCCUCCUAAGGAGAAGACUCCGGGUUCGUGUCCCGUACGGAACG [G48C A57U], the yeast fitness is 0.622.
GUUACGUUGGCGUAAUCGUAACCCGUCUCCCUCCUAAGGAGAAGCCUGCGGGUCCGAGUCCCGUACGGAACG [C4A G17C G23C A45C U54C]: the yeast fitness is ≤ 0.5.
Regarding GUUCGGUUGGCGUAAUGGUAACGCGUCUCCCUCCUAAGGAGACGACUGCGGGUUCGAGUCCCGUACGGAACG [C5G A43C], the yeast fitness came to 0.744.
For the variant GUUACGUUGGUGUAAUGGUAACGCGUCUCCCACCUAACGAGAAGACUGCGGGUUUGAAUCCCGUACAGAACG [C4A C11U U32A G38C C55U G58A G67A], the yeast fitness is ≤ 0.5.
Then GUUCCGUUGGCGUAACGGUAACGCGUCUCUCUCCUAAGGAGAAGACUGCGGGUUCGAGUCCCGUACGGAACG [U16C C30U], with 0.893.
GUUCCAUUGGCGUUAUGGUCACGCGUCCCCCUCCUAAGGAGAAGAUUGCGGGUUCGAAUCCCGUACGGAACG [G6A A14U A20C U28C C46U G58A]: the yeast fitness is ≤ 0.5.
As to GUUCCGUUGGCGUAAUGGUAACGCGUCUCCCUCGUAAGGAGAAGACUGCAGGUUCGAGUCCCGUACGGAACG [C34G G50A], the yeast fitness came out at 0.644.
With GUUCCGUUGGCGUGAUGGUAACGCGUCUCCCUCCUAAGGAGAAGGCUGCAGGUUCGAGUCCCGUACGGAACG [A14G A45G G50A], the yeast fitness was ≤ 0.5.
Then GUUCCGAUGGCGUAAUGGUAACGCGUCUCCCUCCUAAGGAGGAGACUGCGGCUUCAAGUCCCGUACGGAACG [U7A A42G G52C G56A], with ≤ 0.5; and GUUCCGUUAGGGUAAUGGCAACGCGUCUCCCUCCUAAGGAGAAGACUGCGGGUUAGAGUCCCGUACGGAACG [G9A C11G U19C C55A], with ≤ 0.5.
On to GUUCCGUUGGCGUAAUGGUAACGUGUCUCCCCCCUAAGGAGAAGAAUGCGGGUUCGAGUCCCGUACGGAUCG [C24U U32C C46A A70U], for which the yeast fitness worked out at 0.65.
Then GUCCCGUUGCCGUAAUGGUAACGCGUUUCCCUCCUAAGGAGAAGACUGCGGGUUCGAGUCCCGUAUGGAACG [U3C G10C C27U C66U], with ≤ 0.5; and GUUCCGUUGGCGUAAUGGUAUCGCGUCUCCCUCCUAAGGAGUACACUGCGGGUUCGAGUGCGGUACGGAACG [A21U A42U G44C C60G C62G], with ≤ 0.5.
